Article PMC5289284 (Journal of medicinal chemistry, 2016)

Assays:
[1] = system: HCVcc genotype 2a reporter virus J6/JFH1-GLuc in Huh 7.5 cells; test: HCV2a antiviral assay; format: cell-based, Hepatitis C virus; details: Huh 7.5 cells stably infected with J6/JFH1-GLuc, three days incubation
PI3Kδ = PI3Kδ (Homo sapiens, UniProt O00329); test: PI3Kδ lipid kinase membrane capture assay; format: biochemical; details: for fold selective over PI3Kδ: PI4KIIIβ versus PI3Kδ; for potency for PI3Kδ compared with compound 1: relative to compound 1, Fig. 2A
PI3Kγ = PI3Kγ (Homo sapiens, UniProt P48736); test: PI3Kγ lipid kinase membrane capture assay; format: biochemical; details: for fold selective over PI3Kγ: PI4KIIIβ versus PI3Kγ; for potency for PI3Kγ compared with compound 1: relative to compound 1, Fig. 2A
Summary of the method: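 Radiometric membrane-capture assay. For PI3Kγ, 5nM enzyme was preincubated 15 min with test compound, then cold ATP plus γ32P-ATP was added for 15 min. PI3Kγ final conditions: 50mM HEPES pH 7.5, 100mM NaCl, 0.03% CHAPS, 10mM MgCl2, 80µM PIP2, 10µM ATP, 1uCi. PI4KIIIβ ran 30 min with 2.5nM enzyme, 100µM PI, Bis-Tris Propane pH 7.5, Triton X-100, 10µM ATP, 1uCi. Both used 2% DMSO final.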

PI4KIIIβ = PI4KIIIβ (Homo sapiens, UniProt Q9UBF8); test: PI4KIIIβ lipid kinase membrane capture assay; format: biochemical; details: for potency for PI4KIIIβ compared with compound 1: relative to compound 1, Fig. 2A
Summary of the method: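 Recombinant PI4KIIIβ with a phosphoinositide substrate and γ32P-ATP in a membrane-capture format. Test compound diluted into 10% DMSO and kinase assay buffer. After the reaction, a 4 µL aliquot was spotted on 0.2 µm nitrocellulose, dried 5 min under a heat lamp, then washed once for 30 s and 6×5 min in 1M NaCl/1% phosphoric acid.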

vps34 = vps34 (Homo sapiens, UniProt Q8NEB9); test: vps34 lipid kinase membrane capture assay; format: biochemical; details: for inhibition of vps34: concentrations up to 20 µM, MnCl2; for potency for vps34 compared with compound 1: relative to compound 1, Fig. 2A
Summary of the method: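 Recombinant vps34 (10nM) was preincubated 15 min with test compound diluted in 10% DMSO/kinase buffer. Cold ATP plus γ32P-ATP (final 10µM ATP, 2.5uCi) was added and the reaction ran 1 hour. Final buffer: 50mM HEPES pH 7.5, 0.1% CHAPS, 2mM MnCl2, 1mM EGTA, 2mM DTT, 100µM PI, 500ng/µL BSA, 2% DMSO. Product was spotted on nitrocellulose and washed in 1M NaCl/1% phosphoric acid.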

PI3Kδ, sequence (O00329 whole entry): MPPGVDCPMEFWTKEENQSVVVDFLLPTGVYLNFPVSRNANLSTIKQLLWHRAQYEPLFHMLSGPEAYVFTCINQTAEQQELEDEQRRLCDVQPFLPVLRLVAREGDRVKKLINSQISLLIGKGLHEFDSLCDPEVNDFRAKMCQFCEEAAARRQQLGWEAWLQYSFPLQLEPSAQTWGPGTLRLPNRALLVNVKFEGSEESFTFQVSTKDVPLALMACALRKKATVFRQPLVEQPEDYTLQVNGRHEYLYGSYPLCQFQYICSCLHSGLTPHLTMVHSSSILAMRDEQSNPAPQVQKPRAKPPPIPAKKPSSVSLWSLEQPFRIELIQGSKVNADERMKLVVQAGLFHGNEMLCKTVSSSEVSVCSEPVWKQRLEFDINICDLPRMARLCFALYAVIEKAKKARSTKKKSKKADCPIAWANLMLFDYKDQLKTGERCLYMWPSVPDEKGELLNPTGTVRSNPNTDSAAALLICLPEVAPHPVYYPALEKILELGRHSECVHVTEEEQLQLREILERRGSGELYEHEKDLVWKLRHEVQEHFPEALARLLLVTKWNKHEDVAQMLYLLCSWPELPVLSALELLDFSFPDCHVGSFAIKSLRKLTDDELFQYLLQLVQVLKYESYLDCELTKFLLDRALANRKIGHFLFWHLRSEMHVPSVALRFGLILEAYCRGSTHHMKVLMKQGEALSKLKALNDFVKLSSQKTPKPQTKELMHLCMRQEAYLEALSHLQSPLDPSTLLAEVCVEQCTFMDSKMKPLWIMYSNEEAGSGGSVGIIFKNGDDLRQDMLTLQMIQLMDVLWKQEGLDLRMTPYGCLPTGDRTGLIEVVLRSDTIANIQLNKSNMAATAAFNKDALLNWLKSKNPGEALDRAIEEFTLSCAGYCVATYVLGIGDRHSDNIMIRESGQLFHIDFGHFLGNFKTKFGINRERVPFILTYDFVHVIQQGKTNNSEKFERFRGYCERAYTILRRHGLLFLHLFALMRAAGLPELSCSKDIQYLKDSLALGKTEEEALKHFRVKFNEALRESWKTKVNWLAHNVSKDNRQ
PI3Kδ, sequence (P27986 whole entry partner): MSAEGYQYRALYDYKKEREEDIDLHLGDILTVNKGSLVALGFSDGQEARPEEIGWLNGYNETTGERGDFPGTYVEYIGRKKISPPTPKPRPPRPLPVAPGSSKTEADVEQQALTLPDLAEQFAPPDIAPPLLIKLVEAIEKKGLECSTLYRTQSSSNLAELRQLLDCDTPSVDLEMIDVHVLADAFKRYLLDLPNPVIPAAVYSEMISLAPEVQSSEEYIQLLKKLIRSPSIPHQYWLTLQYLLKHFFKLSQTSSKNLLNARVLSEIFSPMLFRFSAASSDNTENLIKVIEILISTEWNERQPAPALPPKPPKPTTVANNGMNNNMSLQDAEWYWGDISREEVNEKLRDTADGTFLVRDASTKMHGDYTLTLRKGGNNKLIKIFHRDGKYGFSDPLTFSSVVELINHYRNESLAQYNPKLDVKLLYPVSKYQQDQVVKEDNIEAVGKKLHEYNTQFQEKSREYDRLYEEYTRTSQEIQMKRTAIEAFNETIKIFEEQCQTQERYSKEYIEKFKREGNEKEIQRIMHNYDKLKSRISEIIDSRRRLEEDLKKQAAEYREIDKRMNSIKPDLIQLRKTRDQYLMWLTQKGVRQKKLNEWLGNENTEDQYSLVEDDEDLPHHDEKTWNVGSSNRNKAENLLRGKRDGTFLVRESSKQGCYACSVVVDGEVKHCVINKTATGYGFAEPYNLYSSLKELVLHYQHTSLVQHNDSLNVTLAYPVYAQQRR
PI3Kγ, sequence (P48736 whole entry): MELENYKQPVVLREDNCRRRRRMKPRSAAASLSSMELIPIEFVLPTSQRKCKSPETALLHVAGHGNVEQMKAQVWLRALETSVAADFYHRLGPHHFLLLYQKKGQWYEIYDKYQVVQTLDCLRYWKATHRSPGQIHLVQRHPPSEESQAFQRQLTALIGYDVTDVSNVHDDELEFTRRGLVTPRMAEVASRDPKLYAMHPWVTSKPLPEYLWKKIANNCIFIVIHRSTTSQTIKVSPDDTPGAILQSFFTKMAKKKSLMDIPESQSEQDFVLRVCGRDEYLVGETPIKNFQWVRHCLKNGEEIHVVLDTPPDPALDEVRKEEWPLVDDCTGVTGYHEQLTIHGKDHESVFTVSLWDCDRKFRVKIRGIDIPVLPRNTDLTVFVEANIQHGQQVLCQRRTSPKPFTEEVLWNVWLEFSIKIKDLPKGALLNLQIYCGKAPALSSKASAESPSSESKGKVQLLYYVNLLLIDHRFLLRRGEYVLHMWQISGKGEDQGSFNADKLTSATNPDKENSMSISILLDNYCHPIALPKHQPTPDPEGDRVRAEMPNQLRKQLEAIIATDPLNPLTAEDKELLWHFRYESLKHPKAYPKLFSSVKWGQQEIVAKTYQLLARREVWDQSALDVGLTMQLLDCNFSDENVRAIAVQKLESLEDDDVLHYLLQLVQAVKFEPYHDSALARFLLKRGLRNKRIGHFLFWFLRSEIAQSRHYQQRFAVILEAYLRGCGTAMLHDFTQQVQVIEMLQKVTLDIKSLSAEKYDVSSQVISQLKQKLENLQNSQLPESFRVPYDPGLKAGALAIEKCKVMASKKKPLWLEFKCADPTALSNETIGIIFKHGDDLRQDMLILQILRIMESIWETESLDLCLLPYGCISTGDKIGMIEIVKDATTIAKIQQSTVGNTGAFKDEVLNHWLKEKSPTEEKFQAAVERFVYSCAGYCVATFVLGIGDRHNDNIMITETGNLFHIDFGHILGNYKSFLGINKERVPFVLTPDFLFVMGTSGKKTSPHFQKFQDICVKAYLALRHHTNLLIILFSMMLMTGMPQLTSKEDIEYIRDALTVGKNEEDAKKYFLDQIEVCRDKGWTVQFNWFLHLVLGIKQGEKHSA
vps34, sequence (Q8NEB9 whole entry): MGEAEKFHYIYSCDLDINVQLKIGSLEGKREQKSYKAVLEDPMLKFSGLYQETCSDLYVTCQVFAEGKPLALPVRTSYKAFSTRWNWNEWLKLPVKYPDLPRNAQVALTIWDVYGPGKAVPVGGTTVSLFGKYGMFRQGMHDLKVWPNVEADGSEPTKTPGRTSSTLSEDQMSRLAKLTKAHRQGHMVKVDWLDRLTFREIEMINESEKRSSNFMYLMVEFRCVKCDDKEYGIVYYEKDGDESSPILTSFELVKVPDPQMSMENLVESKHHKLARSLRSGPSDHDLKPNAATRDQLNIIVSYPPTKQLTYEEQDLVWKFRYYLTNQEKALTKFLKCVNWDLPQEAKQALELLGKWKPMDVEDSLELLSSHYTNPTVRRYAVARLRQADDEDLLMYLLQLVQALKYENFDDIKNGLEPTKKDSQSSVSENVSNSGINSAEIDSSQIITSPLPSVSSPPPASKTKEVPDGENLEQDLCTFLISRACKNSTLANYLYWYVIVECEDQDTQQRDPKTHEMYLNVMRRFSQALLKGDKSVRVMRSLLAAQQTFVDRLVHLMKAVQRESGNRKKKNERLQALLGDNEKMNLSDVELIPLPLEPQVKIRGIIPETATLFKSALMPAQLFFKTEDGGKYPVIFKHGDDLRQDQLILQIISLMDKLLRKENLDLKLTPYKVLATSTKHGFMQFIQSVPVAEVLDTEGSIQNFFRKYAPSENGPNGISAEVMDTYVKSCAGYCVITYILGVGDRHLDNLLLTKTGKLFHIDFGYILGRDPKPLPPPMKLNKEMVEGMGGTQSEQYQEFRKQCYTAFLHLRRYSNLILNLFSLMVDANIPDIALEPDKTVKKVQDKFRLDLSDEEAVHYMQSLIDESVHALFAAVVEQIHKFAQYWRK
PI4KIIIβ, sequence (Q9UBF8 whole entry): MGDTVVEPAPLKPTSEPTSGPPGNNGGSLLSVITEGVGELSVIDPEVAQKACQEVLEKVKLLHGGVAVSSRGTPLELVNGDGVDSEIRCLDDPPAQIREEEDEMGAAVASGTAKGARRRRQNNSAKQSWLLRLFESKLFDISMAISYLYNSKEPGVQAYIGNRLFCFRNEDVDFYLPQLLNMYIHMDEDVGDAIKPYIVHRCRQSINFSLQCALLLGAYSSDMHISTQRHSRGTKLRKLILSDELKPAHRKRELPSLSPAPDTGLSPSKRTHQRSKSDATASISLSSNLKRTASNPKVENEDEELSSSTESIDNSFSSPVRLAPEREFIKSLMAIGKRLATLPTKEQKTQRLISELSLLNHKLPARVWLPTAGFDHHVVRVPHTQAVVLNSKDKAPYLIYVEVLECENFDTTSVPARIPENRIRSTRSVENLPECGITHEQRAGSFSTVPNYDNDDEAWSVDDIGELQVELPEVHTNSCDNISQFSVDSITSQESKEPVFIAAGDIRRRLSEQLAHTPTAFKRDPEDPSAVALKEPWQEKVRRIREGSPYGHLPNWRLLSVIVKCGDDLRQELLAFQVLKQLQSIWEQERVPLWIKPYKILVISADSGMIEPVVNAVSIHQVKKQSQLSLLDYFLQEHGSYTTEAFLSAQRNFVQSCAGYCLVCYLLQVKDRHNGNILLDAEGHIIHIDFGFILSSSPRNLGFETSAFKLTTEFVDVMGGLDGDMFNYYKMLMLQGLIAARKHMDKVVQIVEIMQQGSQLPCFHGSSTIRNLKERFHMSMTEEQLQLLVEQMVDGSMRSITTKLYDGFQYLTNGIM

COc1ccc(-c2sc(NC(=O)C(C)(C)C)nc2C)cc1S(=O)(=O)Nc1ccc(O)cc1 [compound 10]
anti-viral activity against Hepatitis C Virus and toxicity [1]: best combination of anti-viral efficacy, and lowest toxicity
fold selective over PI3Kδ (PI3Kδ): > 200 fold
fold selective over PI3Kγ (PI3Kγ): > 1000 fold
fold selective for PI4KIIIβ across all enzymes tested (PI4KIIIβ; panel of nine related lipid kinases): > 200 fold
inhibition of vps34 (vps34): no inhibition

COc1ccc(-c2sc(NC(C)=O)nc2C)cc1S(=O)(=O)NCCO [compound 3]
fold selective over PI3Kδ (PI3Kδ): > 40 fold
fold selective over PI3Kγ (PI3Kγ): > 40 fold
potency for PI4KIIIβ compared with compound 1 (PI4KIIIβ): increase in potency

Cc1nc(NC(=O)C2CCCC2)sc1-c1ccc(Cl)c(S(=O)(=O)NCCO)c1 [compound 5]
fold selective over PI3Kγ (PI3Kγ): > 90 fold

CC(=O)Nc1nc(C)c(-c2ccc(Br)c(S(=O)(=O)NCCO)c2)s1 [compound 2]
potency for PI3Kδ compared with compound 1 (PI3Kδ): slight increase in potency
potency for PI3Kγ compared with compound 1 (PI3Kγ): slight decrease in potency
potency for PI4KIIIβ compared with compound 1 (PI4KIIIβ): slight increase in potency
potency for vps34 compared with compound 1 (vps34): slight increase in potency

CC(=O)Nc1nc(C)c(-c2ccc(Cl)c(S(=O)(=O)Nc3ccc(F)cc3)c2)s1 [compound 7]
potency for PI4KIIIβ compared with compound 1 (PI4KIIIβ): minimal differences in both potency and specificity

COc1ccc(-c2sc(NC(=O)C3CCCC3)nc2C)cc1S(=O)(=O)Nc1ccc(O)cc1 [compound 9]
anti-viral activity against Hepatitis C Virus and toxicity [1]: best combination of anti-viral efficacy, and lowest toxicity
fold selective over PI3Kδ (PI3Kδ): > 20 fold
fold selective over PI3Kγ (PI3Kγ): > 140 fold
inhibition of vps34 (vps34): no inhibition

Cc1nc(NC(=O)C(C)(C)C)sc1-c1ccc(Cl)c(S(=O)(=O)NCCO)c1 [compound 4]
fold selective over PI3Kγ (PI3Kγ): > 600 fold

CC(=O)Nc1nc(C)c(-c2ccc(Cl)c(S(=O)(=O)Nc3ccc(O)cc3)c2)s1 [compound 6]
potency for PI3Kδ compared with compound 1 (PI3Kδ): large increase in potency
potency for PI3Kγ compared with compound 1 (PI3Kγ): large increase in potency
potency for PI4KIIIβ compared with compound 1 (PI4KIIIβ): large increase in potency
potency for vps34 compared with compound 1 (vps34): large increase in potency
